ChEMBL document CHEMBL3098105, “7,7'-Diazaindirubin--a small molecule inhibitor of casein kinase 2 in vitro and in cells” (Bioorg Med Chem, 2014)

What was measured:
[1] = biological target: Hepatocyte growth factor receptor (Homo sapiens) (UniProt P08581); assay: Inhibition of human Met assessed as residual activity at 1 uM relative to control
MCF7 = assay: Cell cycle arrest in human MCF7 cells assessed as accumulation at S phase at 1 uM after 24 hrs using propidium iodide staining by FACS analysis (reference value: 18.59%); assay type: functional
[2] = biological target: Receptor-type tyrosine-protein kinase FLT3 (Homo sapiens) (UniProt P36888); assay: Inhibition of FLT3 (unknown origin) assessed as residual activity at 10 uM relative to control
Chain of Receptor-type tyrosine-protein kinase FLT3 (Homo sapiens) (P36888 whole entry): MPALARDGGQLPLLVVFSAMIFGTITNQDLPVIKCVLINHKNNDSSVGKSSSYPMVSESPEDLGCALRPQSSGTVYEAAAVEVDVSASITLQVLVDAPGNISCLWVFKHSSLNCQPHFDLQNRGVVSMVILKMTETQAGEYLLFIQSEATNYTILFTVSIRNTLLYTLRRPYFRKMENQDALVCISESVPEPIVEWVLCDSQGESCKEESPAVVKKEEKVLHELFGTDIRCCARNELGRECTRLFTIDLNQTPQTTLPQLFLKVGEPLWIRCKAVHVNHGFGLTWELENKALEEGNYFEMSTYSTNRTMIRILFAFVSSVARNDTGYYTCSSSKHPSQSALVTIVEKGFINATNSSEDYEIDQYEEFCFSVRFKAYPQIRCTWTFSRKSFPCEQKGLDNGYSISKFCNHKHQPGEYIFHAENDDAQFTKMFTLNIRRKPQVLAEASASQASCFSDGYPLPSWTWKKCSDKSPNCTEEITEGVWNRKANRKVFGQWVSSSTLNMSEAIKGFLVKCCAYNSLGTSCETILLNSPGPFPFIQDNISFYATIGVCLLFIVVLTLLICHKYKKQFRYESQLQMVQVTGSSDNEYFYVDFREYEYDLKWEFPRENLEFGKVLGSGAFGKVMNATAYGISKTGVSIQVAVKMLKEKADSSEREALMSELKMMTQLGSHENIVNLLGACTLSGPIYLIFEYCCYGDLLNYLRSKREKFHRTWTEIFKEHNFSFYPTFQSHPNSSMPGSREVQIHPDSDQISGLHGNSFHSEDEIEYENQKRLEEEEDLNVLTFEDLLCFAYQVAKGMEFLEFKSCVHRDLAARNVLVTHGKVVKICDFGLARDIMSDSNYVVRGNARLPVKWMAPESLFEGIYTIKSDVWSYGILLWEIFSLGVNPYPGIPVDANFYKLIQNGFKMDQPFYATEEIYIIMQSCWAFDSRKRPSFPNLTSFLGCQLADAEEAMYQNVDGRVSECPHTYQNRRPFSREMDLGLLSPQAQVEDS

[3] = biological target: Ribosomal protein S6 kinase alpha-2 (Homo sapiens) (UniProt Q15349); assay: Inhibition of human Rsk3 assessed as residual activity at 1 uM relative to control
[4] = biological target: Serine/threonine-protein kinase 3 (Homo sapiens) (UniProt Q13188); assay: Inhibition of human MST2 assessed as residual activity at 1 uM relative to control
[5] = biological target: Activin receptor type-1B (Homo sapiens) (UniProt P36896); assay: Inhibition of human ALK4 assessed as residual activity at 1 uM relative to control
[6] = biological target: Dual specificity mitogen-activated protein kinase kinase 4 (Mus musculus) (UniProt P47809); assay: Inhibition of mouse MKK4 assessed as residual activity at 1 uM relative to control
MOLT-4 = assay: Antiproliferative activity against human MOLT4 cells after 3 days by sulforhodamine B assay; assay type: functional; conditions: MOLT-4, 72 h
How it was run: (§1)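 Tested in the NCI 60 cell line panel. GI50 is the concentration giving 50% inhibition of cell growth, and values are the mean of two series of tests.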

[7] = biological target: Calcium/calmodulin-dependent protein kinase type II subunit beta (Homo sapiens) (UniProt Q13554); assay: Inhibition of human CaMK2beta assessed as residual activity at 1 uM relative to control
SR = assay: Antiproliferative activity against human SR cells after 3 days by sulforhodamine B assay; assay type: functional; conditions: 72 h
[8] = biological target: Tyrosine-protein kinase ABL2 (Homo sapiens) (UniProt P42684); assay: Inhibition of human Arg assessed as residual activity at 1 uM relative to control
Chain of Tyrosine-protein kinase ABL2 (Homo sapiens) (P42684 whole entry): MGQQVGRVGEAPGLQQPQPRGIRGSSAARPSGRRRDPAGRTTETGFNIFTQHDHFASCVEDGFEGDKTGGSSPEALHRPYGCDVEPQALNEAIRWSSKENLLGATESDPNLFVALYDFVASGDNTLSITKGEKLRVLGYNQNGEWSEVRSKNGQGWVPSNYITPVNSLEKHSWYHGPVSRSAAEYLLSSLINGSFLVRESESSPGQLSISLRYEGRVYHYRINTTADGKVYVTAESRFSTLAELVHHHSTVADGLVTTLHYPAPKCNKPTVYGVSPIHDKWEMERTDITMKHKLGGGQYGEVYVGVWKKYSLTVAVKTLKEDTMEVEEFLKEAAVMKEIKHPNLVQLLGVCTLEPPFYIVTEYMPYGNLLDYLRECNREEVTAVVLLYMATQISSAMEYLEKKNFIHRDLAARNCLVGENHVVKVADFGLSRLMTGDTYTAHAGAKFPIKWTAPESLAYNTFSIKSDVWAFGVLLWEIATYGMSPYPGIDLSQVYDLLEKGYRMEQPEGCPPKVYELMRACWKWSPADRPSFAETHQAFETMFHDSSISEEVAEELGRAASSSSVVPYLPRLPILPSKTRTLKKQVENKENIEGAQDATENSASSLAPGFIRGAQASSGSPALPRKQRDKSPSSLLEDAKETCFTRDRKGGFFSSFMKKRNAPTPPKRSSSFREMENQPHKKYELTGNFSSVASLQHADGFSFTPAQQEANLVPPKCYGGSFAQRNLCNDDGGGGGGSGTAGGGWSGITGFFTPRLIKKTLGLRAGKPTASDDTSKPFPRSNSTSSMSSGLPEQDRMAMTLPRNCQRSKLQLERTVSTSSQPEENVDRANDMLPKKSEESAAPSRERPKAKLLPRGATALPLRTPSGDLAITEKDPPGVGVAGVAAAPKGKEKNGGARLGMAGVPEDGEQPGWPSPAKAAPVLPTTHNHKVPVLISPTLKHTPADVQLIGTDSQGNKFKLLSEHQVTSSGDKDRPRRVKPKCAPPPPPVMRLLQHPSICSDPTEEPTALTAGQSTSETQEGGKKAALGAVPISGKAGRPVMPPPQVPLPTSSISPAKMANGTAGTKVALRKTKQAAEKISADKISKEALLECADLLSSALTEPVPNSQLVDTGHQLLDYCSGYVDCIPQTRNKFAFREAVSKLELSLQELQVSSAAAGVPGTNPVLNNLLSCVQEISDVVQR

[9] = biological target: SRSF protein kinase 1 (Homo sapiens) (UniProt Q96SB4); assay: Inhibition of human SRPK1 assessed as residual activity at 1 uM relative to control
[10] = biological target: Insulin-like growth factor 1 receptor (Homo sapiens) (UniProt P08069); assay: Inhibition of IGF1-R (unknown origin) assessed as residual activity at 10 uM relative to control
[11] = Antiproliferative activity against human OVCAR4 cells after 3 days by sulforhodamine B assay; assay type: functional; conditions: OVCAR-4, 72 h; how it was run: as §1
[12] = biological target: Tyrosine-protein kinase Lck (Homo sapiens) (UniProt P06239); assay: Inhibition of human Lck assessed as residual activity at 1 uM relative to control
[13] = biological target: G protein-coupled receptor kinase 5 (Homo sapiens) (UniProt P34947); assay: Inhibition of human GRK5 assessed as residual activity at 1 uM relative to control
[14] = biological target: Serine/threonine-protein kinase TAO3 (Homo sapiens) (UniProt Q9H2K8); assay: Inhibition of human TAO3 assessed as residual activity at 1 uM relative to control
[15] = biological target: Cyclin-dependent kinase 2/cyclin E1 (Homo sapiens) (UniProt P24864+P24941); assay: Inhibition of CDK2/CycE (unknown origin) assessed as residual activity at 10 uM relative to control; assay type: protein-complex assay
[16] = biological target: Tyrosine-protein kinase JAK2 (Homo sapiens) (UniProt O60674); assay: Inhibition of human JAK2 assessed as residual activity at 1 uM relative to control
[17] = biological target: Serine/threonine-protein kinase PLK3 (Homo sapiens) (UniProt Q9H4B4); assay: Inhibition of human Plk3 assessed as residual activity at 1 uM relative to control
[18] = biological target: Serine/threonine-protein kinase 33 (Homo sapiens) (UniProt Q9BYT3); assay: Inhibition of human STK33 assessed as residual activity at 1 uM relative to control
[19] = biological target: T1, Serine/threonine-protein kinase Chk1 (Homo sapiens) (UniProt O14757); assay: Inhibition of CHK1 (unknown origin) assessed as residual activity at 10 uM relative to control
T1 sequence (whole entry): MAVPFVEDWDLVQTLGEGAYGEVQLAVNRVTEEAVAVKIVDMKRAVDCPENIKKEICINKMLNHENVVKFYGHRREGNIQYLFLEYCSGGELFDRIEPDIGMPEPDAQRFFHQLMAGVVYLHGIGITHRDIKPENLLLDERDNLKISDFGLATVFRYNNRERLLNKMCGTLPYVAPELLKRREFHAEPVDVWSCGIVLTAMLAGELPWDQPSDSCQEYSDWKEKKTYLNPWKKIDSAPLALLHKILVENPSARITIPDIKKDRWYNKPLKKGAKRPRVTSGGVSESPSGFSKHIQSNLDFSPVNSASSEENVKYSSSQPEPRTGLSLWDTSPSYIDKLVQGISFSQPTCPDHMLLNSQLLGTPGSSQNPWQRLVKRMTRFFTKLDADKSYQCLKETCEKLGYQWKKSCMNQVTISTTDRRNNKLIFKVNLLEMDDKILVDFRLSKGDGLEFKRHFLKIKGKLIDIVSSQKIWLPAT

[20] = biological target: Serine/threonine-protein kinase MARK2 (Homo sapiens) (UniProt Q7KZI7); assay: Inhibition of human PAR1Balpha assessed as residual activity at 1 uM relative to control
[21] = biological target: Serine/threonine-protein kinase TAO2 (Homo sapiens) (UniProt Q9UL54); assay: Inhibition of human TAO2 assessed as residual activity at 1 uM relative to control
[22] = biological target: Glycogen synthase kinase-3 beta (Homo sapiens) (UniProt P49841); assay: Inhibition of human GSK3beta assessed as residual activity at 1 uM relative to control
[23] = biological target: Vascular endothelial growth factor receptor 3 (Homo sapiens) (UniProt P35916); assay: Inhibition of VEGF-R3 (unknown origin) assessed as residual activity at 1 uM relative to control
Chain of Vascular endothelial growth factor receptor 3 (Homo sapiens) (P35916 whole entry): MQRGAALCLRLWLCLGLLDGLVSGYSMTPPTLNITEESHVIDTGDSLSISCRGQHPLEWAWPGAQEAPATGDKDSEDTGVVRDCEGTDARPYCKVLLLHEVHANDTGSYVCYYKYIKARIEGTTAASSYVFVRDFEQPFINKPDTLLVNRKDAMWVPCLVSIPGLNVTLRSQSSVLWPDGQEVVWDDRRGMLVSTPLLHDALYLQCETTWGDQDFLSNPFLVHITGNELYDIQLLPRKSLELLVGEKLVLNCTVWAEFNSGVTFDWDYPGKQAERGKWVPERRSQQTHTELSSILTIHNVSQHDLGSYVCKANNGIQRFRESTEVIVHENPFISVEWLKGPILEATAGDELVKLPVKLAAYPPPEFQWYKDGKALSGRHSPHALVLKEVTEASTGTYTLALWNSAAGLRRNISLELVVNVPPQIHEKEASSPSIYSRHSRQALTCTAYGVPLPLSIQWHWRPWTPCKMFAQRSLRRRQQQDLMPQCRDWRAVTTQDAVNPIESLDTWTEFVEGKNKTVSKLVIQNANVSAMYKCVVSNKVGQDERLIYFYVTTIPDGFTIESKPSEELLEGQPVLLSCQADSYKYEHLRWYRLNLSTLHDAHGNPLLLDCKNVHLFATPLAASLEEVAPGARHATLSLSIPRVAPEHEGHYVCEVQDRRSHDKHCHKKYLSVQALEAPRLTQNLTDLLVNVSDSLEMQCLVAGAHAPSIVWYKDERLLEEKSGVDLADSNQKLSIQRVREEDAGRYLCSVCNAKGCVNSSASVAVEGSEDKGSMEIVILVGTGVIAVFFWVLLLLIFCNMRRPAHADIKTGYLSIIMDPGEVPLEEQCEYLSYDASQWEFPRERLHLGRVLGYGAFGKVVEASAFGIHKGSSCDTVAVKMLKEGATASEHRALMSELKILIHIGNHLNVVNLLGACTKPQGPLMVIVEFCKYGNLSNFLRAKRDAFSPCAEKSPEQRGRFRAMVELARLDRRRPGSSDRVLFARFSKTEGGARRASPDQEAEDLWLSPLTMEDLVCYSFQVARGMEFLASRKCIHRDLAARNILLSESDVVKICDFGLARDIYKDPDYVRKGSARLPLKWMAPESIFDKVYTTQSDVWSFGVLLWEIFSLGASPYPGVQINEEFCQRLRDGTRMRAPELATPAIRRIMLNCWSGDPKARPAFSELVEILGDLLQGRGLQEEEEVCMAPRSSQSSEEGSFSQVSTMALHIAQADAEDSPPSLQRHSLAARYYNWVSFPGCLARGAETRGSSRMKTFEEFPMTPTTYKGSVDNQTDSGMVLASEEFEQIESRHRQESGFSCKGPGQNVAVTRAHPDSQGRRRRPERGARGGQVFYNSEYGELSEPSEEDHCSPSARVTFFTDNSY

[24] = biological target: Serine/threonine-protein kinase TAO1 (Homo sapiens) (UniProt Q7L7X3); assay: Inhibition of human TAO1 assessed as residual activity at 1 uM relative to control
[25] = system: Ribosomal protein S6 kinase alpha-6 (Homo sapiens); assay: Inhibition of human Rsk4 assessed as residual activity at 1 uM relative to control
[26] = biological target: Proto-oncogene tyrosine-protein kinase Src (Homo sapiens) (UniProt P12931); assay: Inhibition of SRC (unknown origin) assessed as residual activity at 1 uM relative to control
[27] = biological target: Fibroblast growth factor receptor 4 (Homo sapiens) (UniProt P22455); assay: Inhibition of human FGFR4 assessed as residual activity at 1 uM relative to control
Chain of Fibroblast growth factor receptor 4 (Homo sapiens) (P22455 22-802 limits assumed): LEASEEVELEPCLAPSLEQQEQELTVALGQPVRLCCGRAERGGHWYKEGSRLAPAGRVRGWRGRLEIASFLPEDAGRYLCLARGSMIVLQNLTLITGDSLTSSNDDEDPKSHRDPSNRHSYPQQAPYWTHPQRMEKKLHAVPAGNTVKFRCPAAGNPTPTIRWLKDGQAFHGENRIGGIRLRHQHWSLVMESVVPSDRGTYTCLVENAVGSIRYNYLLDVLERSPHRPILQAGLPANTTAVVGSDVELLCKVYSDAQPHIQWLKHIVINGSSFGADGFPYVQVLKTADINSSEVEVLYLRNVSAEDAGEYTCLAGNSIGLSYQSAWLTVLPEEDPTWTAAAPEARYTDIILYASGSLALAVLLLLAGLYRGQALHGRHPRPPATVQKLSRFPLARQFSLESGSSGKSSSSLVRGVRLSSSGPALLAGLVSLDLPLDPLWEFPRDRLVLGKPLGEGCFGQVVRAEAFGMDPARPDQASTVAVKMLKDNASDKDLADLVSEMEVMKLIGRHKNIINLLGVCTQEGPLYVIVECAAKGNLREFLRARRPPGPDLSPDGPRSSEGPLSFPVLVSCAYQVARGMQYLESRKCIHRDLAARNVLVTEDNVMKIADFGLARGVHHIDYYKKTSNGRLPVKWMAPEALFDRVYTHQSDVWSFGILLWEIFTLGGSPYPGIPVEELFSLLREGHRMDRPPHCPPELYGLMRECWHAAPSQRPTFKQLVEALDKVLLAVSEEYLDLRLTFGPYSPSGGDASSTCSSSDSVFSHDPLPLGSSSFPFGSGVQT

[28] = biological target: Protein kinase C iota type (Homo sapiens) (UniProt P41743); assay: Inhibition of human PKCiota assessed as residual activity at 1 uM relative to control
Chain of Protein kinase C iota type (Homo sapiens) (P41743 whole entry): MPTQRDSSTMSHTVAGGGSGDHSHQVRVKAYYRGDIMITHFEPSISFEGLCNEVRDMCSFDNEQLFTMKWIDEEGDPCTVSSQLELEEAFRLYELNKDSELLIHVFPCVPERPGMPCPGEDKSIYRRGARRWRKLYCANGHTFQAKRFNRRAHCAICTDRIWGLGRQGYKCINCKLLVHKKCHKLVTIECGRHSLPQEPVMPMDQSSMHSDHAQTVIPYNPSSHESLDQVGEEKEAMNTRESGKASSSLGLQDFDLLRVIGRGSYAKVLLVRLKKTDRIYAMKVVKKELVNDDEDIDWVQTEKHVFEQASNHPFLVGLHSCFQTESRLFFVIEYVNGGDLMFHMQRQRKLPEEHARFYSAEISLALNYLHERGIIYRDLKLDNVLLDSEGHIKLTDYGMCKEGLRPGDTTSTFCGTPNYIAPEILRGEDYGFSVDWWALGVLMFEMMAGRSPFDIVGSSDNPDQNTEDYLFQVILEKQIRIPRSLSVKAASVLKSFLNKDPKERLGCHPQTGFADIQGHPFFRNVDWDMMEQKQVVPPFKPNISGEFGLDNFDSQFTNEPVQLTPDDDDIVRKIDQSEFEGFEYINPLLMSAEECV

[29] = biological target: CDK3/Cyclin E (Homo sapiens) (UniProt P24864+Q00526); assay: Inhibition of human CDK3/cyclinE assessed as residual activity at 1 uM relative to control; assay type: protein-complex assay

Activity [1]: 77% | Activity [2]: 86% | Activity [3]: 72% | Activity [4]: 105% | Activity [5]: 106% | Activity [6]: 110% | GI50 (MOLT-4): 3320 nM | Activity [7]: 99% | Activity [8]: 98% | Activity [9]: 92% | Activity [10]: 94% | Activity [12]: 55% | Activity [13]: 99% | Activity [14]: 96% | Activity [15]: 77% | Activity [16]: 91% | Activity [17]: 104% | Activity [18]: 91% | Activity [19]: 99% | Activity [20]: 53% | Activity [21]: 88% | Activity [22]: 63% | Activity [23]: 82% | Activity [24]: 98% | Activity [25]: 122% | Activity [26]: 99% | Activity [27]: 108% | Activity [28]: 92% | Activity [29]: 74%
SMILES: O=C1Nc2ncccc2/C1=C1/Nc2ncccc2C1=O
Activity (MCF7): 12.87% | GI50 (SR): 2730 nM | GI50 [11]: 1090 nM
